Source: PubChem (several laboratories)
KCC2 mod = KCC2 (human) Cl- transport modulation. KCC2 cells, thallium flux FluoZin-2 fluorescence. B-score of Tl+ flux slope (higher = more flux/activation; lower = inhibition) at 10 µM. hit rate 2.2% among 190,000;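 active = thallium flux slope and its plate-corrected score both differing from the plate sample mean at a set confidence after two filtering rounds, in either direction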;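 also: slope of fluorescence scaled to starting intensity during 10 to 20 s after thallium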
DTT redox prof = compounds producing H2O2 with reducing agent – biochemical, NIH compound library profiling, artefact control for MLSCN library redox annotation, primary screen; DTT-dependent redox cycling H2O2, phenol red/HRP absorbance; 100% = 100 µM peroxide control, 0% = buffer; activation, % at 10 µM; hit rate 0.03% among 200,000;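 active = activation of at least 50% relative to the plate's high and low controls in the primary single-dose screen; inactive = activation below 50%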;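 also: compound incubated with DTT at 0.8 mM final as the reducing agent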
Autophagy mod = autophagy modulation, high-content screen; hit rate 0.98% among 190,000; calls only at 10 µM (by protocol); MEF GFP-LC3 puncta imaging; test concentration mostly 10 µM;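 active = percentage of spot-positive cells more than 3 SD above its plate mean, without a fluorescence outlier flag or 80% toxicity; inconclusive = no clear call, values can overlap the other calls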;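 also: spot-positive cell cutoff set from DMSO-treated cells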
Dynein transport = blocks dynein driven cargo transport along microtubules. 3617.4 mouse cells, GR-EGFP nuclear translocation imaging; test concentration mostly 20 µM; stimulated with dexamethasone, 1 µM; stronger effect = lower value. AID 1381. hit rate 0.47% among 220,000. z-score, hits read low;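 active = plate z-score of nuclear minus cytoplasmic receptor signal below a set negative limit, without overly bright fluorescence or cell loss, cut at about -3.5 in these data, passing the limit was not always enough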;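 also: z-score of nuclear minus cytoplasmic ring GR-EGFP intensity difference per well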
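Buffer or medium: tet-free, stripped-serum medium; Also added: dexamethasone, 1.0 µM final; Technique: high-content fluorescence imaging after fixation; Times: 48 h induction, 1 h compound, 30 min dex at 37 °C; Read-out: per-cell GR-EGFP intensity, nucleus versus surrounding cytoplasmic ring, well-averaged.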
ROMK mod = modulators of human ROMK potassium channel; hit rate 2% among 130,000; Tet-inducible ROMK, thallium flux fluorescence; actives lie on both sides; B-score at 10 µM; AID 1918; P48048;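 active = signal ratio slope over the read window, or its plate-corrected B-score, at least 3 SD from the plate mean, either direction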;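 also: B-score of the F/F0 ratio slope over 7 to 12 s after thallium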
Target sequence (P48048 whole entry, looked up): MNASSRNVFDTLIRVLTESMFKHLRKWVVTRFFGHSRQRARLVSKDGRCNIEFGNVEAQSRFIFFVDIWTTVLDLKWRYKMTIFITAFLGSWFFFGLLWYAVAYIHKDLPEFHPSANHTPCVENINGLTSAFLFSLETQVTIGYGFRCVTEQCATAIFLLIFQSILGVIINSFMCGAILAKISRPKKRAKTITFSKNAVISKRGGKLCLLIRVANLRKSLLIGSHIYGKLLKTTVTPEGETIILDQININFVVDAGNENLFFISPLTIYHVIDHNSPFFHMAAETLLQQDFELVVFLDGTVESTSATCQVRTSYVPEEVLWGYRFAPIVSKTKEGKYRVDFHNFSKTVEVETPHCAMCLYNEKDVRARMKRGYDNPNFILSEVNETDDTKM
KCC2 secondary = KCC2 (human) modulation, secondary assay | HEK293-KCC2, thallium flux, FluoZin2 fluorescence; stronger effect = higher value | normalised thallium flux (F/F0 slope) at 10 µM | hit rate 15% among 3,700 | shares compounds with KCC2 mod;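 active = thallium flux slope above the same plate's solvent-only control mean plus 3 SD; inconclusive = the two replicate wells disagree; inactive = no significant difference from solvent-only control wells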
KCC2 bumet counter = thallium flux persisting under bumetanide in KCC2 cells, counter-screen secondary assay | shares compounds with KCC2 mod | HEK293-KCC2 + bumetanide/ouabain, thallium flux FluoZin2; stronger effect = higher value | normalized thallium flux at 10 µM | hit rate 49% among 3,700;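 active = thallium entry rate above the same plate's blocked-transporter control wells by more than 3 SD; inconclusive = the two repeat wells disagree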;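 also: raw slope of fluorescence over initial fluorescence between 10 and 20 s after thallium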
KCC2 secondary2 = KCC2 (human) modulation, second secondary assay; shares compounds with KCC2 mod; HEK293-KCC2, thallium flux FluoZin2 fluorescence; actives lie on both sides; F/F0 rise rate, 10–20 s post-thallium; normalized thallium flux at 10 µM; hit rate 23% among 3,700; AID 1715;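 active = thallium flux slope more than 3 SD above or below the plate's solvent-only control mean, mostly below; inconclusive = the two repeat wells disagreed; inactive = no significant shift from solvent-only controls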;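 also: raw slope with 0.1% DMSO as baseline and bumetanide as block control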
HEK293 Tl flux = counter-screen for KCC2 modulators: effect in parental HEK293 cells | thallium flux rate (normalised fluorescence) at 10 µM | shares compounds with KCC2 mod | AID 1716 | thallium flux FluoZin2, ouabain; baseline-ratio fluorescence slope, 10–20 s after thallium | hit rate 46% among 3,700;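 active = thallium flux rate significantly above the same plate's solvent-only control wells, beyond their mean plus 3 SD; inconclusive = the two replicate wells gave conflicting results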
KCC2 retest ouab = modulates human KCC2 on retest with ouabain; shares compounds with KCC2 mod; AID 1717; HEK293-KCC2, thallium flux FluoZin2 fluorescence; bidirectional: low = inhibitor, high = activator; hit rate 48% among 3,700; raw Tl+ flux slope (below DMSO = inhibition, above = activation) at 10 µM;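 active = thallium flux slope beyond 3 SD from same-plate DMSO control mean in most replicates, usually higher, sometimes lower; inconclusive = repeat tests gave conflicting results; inactive = no significant difference from controls in most replicates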;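 also: slope of initial-normalized fluorescence between seconds 10 and 20 after thallium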
HEK293 Tl flux2 = counter-screen for KCC2 modulators: effect in parental HEK293 cells; thallium flux slope at 10 µM; thallium flux FluoZin-2 fluorescence slope; hit rate 33% among 3,700; AID 1718; shares compounds with KCC2 mod;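 active = thallium flux slope above the same plate's solvent-control mean plus 3 SD in both duplicate wells; inconclusive = duplicate wells that disagreed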;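 also: run without ouabain in cells lacking the KCC2 cotransporter; slope of fluorescence scaled to its starting value between 10 and 20 s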
Numbers without * were called inactive; i = inactive; ? = inconclusive; . = not tested or not shown. Rows were chosen to be rich in hits. Some 4.1% of all compounds tested hit in one or more screens of this group.

SMILES	KCC2 mod	DTT redox prof	Autophagy mod	Dynein transport	ROMK mod	KCC2 secondary	KCC2 bumet counter	KCC2 secondary2	HEK293 Tl flux	KCC2 retest ouab	HEK293 Tl flux2
CCCCC(=O)NNC(=S)NCc1ccccc1	0.51	0	i	-0.49	0.022	.	.	.	.	.	.
Cc1cccc(CSCc2ccc(C(=O)NCC3CCCO3)o2)c1 (stereo unspecified)	0.043	0	i	1.1	0.53	.	.	.	.	.	.
CCC(C)NC(=O)C1CCCN1S(=O)(=O)c1ccc(Cl)cc1 (stereo unspecified)	0.33	0	i	-0.78	.	.	.	.	.	.	.
CCc1ccccc1NNC(=O)c1snnc1C	5*	.	.	-0.62	.	0.0099	0.0084*	0.033	0.0069	0.022	0.01
O=C(NC(=S)N1CCN(c2ccc(F)cc2)CC1)c1cccs1	32*	-1	i	-0.1	2.6	0.012*	0.12*	0.11*	0.12*	0.11*	0.11*
O=C(CNC(=O)/C(=C\c1ccc(Br)cc1)NC(=O)c1ccccc1)OCc1ccccc1	-6.1*	0	i	-1	.	0.0066	0.0046	0.021*	0.0077	0.012*	0.01
CC(C)c1onc(C(=O)N2CCOCC2)c1[N+](=O)[O-]	0.81	1	i	1.7	-0.87	.	.	.	.	.	.
CCC1(c2ccc(Cl)cc2)NC(=S)N(c2ccc(C)c(C)c2)N1 (stereo unspecified)	93*	.	.	-0.48	.	0.05*	0.12*	0.044*	0.1*	0.087*	0.038*
COC(=O)c1ccc(NC(=O)c2cccc(C)c2[N+](=O)[O-])cc1	-1.4	2	i	0.47	-0.41	.	.	.	.	.	.
CSc1nc(C)c(Cc2ccccc2)c(=O)[nH]1	0.81	0	i	-0.092	-1.3	.	.	.	.	.	.
Cc1cc(C)nc(SCc2nnc(SCC(=O)Nc3nc(-c4ccccc4)cs3)n2C)n1	-1.8	-1	i	0.41	-1.9	.	.	.	.	.	.
CC(C)(C)n1[nH]c2c3c(ccc2c1=O)C(=O)c1ccccc1C3=O	.	0	i	-1.6	0.16	0.0056	0.0053	0.029	0.0082	0.019	0.012
COC(=O)C1CCN(S(=O)(=O)c2cn(C)c(=O)n(C)c2=O)CC1	-3.4*	-1	i	-0.3	.	0.0088	?	0.032	0.0077	0.021	0.011
COc1ccc(/C=C2\SC(=N)N(c3nccs3)C2=O)cc1OC	4.6*	0	i	0.63	.	0.0066	0.032*	0.033	0.022*	0.029*	0.019*
O=C(CCCOc1ccccc1)NC1CCCc2ccccc21 (stereo unspecified)	0.079	0	i	-0.64	-0.13	.	.	.	.	.	.
COc1ccc(S(=O)(=O)NCCN2CCOCC2)c2ccccc12	.	0	i	1.8	-0.32	0.0095	0.0064	0.031	0.007	0.023	0.0097
Cc1nc2nc[nH]n2c(=O)c1CCOC(=O)c1c(F)cccc1F	-0.038	-2	i	-0.093	-0.42	.	.	.	.	.	.
Cc1[nH]c(=S)[nH]c(=O)c1Cc1ccc(OCC(C)C)cc1	-0.35	0	i	-0.63	0.019	.	.	.	.	.	.
